Jurkat NFkB inh = lowers PMA/ionomycin-induced NF-kB signal in Jurkat cells | PMA/ionomycin-induced NF-kB luciferase reporter, luminescence | 330,000 compounds, 0.53% hits | AID 435003 | inhibition, % at 4 µM; in the data active = inhibition above about 50%
697 NFkB inh = lowers PMA/ionomycin-induced NF-kB signal in 697 B cells | 697 B-cell NF-kB luciferase reporter, 16 h | inhibition, % at 4 µM | 330,000 compounds, 0.33% hits | AID 435022; in the data active = inhibition above about 35%
NR2E3 ag-1 = activates human photoreceptor nuclear receptor NR2E3; Q9Y5X4; GST-NR2E3/biotin-RetCOR TR-FRET, 1536-well; inhibition of corepressor binding, % at 4.78 µM; 320,000 compounds, 0.12% hits;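 active = percent inhibition above the cutoff of mean plus 3 SD of all tested compounds, set per screening campaign, cut at about 20% in these data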;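 also: 0% = DMSO wells and 100% = biotin wells as full block of FRET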
Target sequence (Q9Y5X4 whole entry, looked up): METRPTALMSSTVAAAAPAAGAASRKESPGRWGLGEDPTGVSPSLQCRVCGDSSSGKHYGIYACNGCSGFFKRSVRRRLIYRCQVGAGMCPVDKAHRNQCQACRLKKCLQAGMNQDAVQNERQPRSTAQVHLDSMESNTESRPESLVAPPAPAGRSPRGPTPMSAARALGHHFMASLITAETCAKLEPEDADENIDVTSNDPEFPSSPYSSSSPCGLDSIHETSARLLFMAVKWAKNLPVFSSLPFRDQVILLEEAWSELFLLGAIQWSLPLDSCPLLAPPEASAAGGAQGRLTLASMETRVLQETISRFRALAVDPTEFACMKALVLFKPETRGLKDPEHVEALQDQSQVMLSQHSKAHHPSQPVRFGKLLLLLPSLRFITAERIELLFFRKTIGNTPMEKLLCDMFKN
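Test system – NR2E3–RetCOR corepressor complex · Quantity – NR2E3 fusion 1.35 nM · Buffer or medium – Tris pH 7.5 · Incubation – Compound–protein incubation for 5 h at 4 °C · Technique – TR-FRET, Eu(K)-anti-GST donor, streptavidin-D2 acceptor, ex 340, em 617/671 nm · Evaluation – percent inhibition of 671/617 nm emission ratio versus biotin and DMSO controls · Plate – 1536-well format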
NR2E3 ag-2 = human photoreceptor-specific nuclear receptor agonism; Q9Y5X4; CHO-S Gal4-NCOR/VP16-NR2E3 two-hybrid, luciferase; inhibition of corepressor binding, % at 3.98 µM; 360,000 compounds, 0.35% hits;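 active = inhibition above the mean of all tested compounds plus 3 SD, cut at about 70% in these data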;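 also: 0% = DMSO with NR2E3 transfected cells and 100% = cells lacking NR2E3 construct; higher means lower luciferase signal from less NR2E3 corepressor binding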
miR-122 sensor = blocks miR-122 activity in Huh7 sensor cells; Huh7 miR-122 Renilla luciferase sensor, 48 h; neutral wells = 0, positive control = 100; 340,000 compounds, 0.3% hits; AID 602342; activation (reporter increase), % at 12.5 µM;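 active = mean replicate activation score at least 90 and every replicate individually at or above 90; inconclusive = only one of the two criteria met; inactive = neither criterion met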;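 also: higher luciferase means less miR-122 activity so hits act as miR-122 inhibitors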
FGF22 binding = binders of recombinant human FGF22 by thermal shift. SYPRO orange fluorescence; percent of sucrose octasulfate shift, DMSO zero. activity (Tm shift, normalised), % at 9.99 µM. 340,000 compounds, 1.5% hits. AID 651658;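 active = mean Tm shift, scaled 0 neutral to 100 positive control, at about 1.3% or above, every replicate too, limit read from the data; inconclusive = no clear call, values can overlap the other calls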
Target sequence (Q9HCT0 whole entry, looked up): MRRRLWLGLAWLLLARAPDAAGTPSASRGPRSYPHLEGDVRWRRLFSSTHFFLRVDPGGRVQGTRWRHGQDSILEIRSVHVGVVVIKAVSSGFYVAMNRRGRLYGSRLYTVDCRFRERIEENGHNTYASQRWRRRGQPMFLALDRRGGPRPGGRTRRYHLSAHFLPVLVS
Active calls of the source: *; ? = inconclusive; · = no result given; ! = a repeat was not active; [ ] = another dose, or the depositor's remark. Only some compounds are listed: those with a hit (about 2.2% of all), similar ones and a draw of the others.

SMILES	Jurkat NFkB inh	697 NFkB inh	NR2E3 ag-1	NR2E3 ag-2	miR-122 sensor	FGF22 binding
COC(=O)C1CCN(C(=O)CSc2nc3nc(C)cc(C)n3n2)CC1	-1	8	·	-35	4	·
CCCNC(=O)C[C@@H]1CC[C@H]2[C@@H](COC[C@@H](O)CN2C(=O)Nc2ccccc2OC)O1	·	·	·	·	9[16.7 µM]	0
O=C(COC(=O)CNC(=O)c1ccc(Cl)cc1Cl)NC1CC1	-11	-15	·	-8	-6	43*
O=C(O)c1cccc(Nc2nc(-c3ccccc3)nc3ccccc23)c1	8	11	-3	-17	·	0
CC1(C)OC2CC3C4CCC5=CC(=O)CCC5(C)C4(F)C(O)CC3(C)C2(C(=O)CO)O1 (stereo not given)	·	·	·	22	3	44*
COCC(C)n1c(SCC(=O)NC(=O)NCc2ccccc2)nc2ccccc2c1=O (stereo not given)	-3	-29	·	0	4	44*
CO[C@@H](C(=O)N(C)C[C@@H]1OCc2ccccc2-c2ccccc2C(=O)N([C@H](C)CO)C[C@H]1C)c1ccccc1	·	·	·	·	·	0
CC1(C)CC(NC(=O)C2CCN(S(=O)(=O)c3ccccc3C(F)(F)F)CC2)CC(C)(C)N1	-22	3	-1	-8	-2	0
O=C(COc1ccc(Br)cc1CO)Nc1ccccc1	-40	-34	4	-50	-4	·
CC1(C)CC(=O)C=C(c2ccccc2-c2ccc3cc[nH]c3c2)C1=O	·	·	·	5	6	43*
C[C@@H]1CN([C@H](C)CO)C(=O)c2cc(NS(=O)(=O)c3ccc(F)cc3)ccc2O[C@H]1CN(C)CC1CCCCC1	·	·	·	·	-2[16.7 µM]	0
CC1(C)CC1C(=O)Nc1ccc([N+](=O)[O-])cc1Br (stereo not given)	3	11	-1	-12	-5	·
CC(=O)N(C)C[C@@H]1Oc2cc(-c3cccc(C#N)c3)ccc2S(=O)(=O)N([C@H](C)CO)C[C@H]1C	·	·	·	·	1[16.7 µM]	0
C[C@@H]1CCCCO[C@@H](CN(C)C(=O)Nc2ccc(F)cc2)[C@H](C)CN([C@H](C)CO)C(=O)c2cc(NC(=O)NC3CCCCC3)ccc2O1	·	·	·	·	-10[16.7 µM]	0
C[C@H]1CN([C@@H](C)CO)S(=O)(=O)c2ccc(-c3ccc(C#N)cc3)cc2O[C@H]1CN(C)C(=O)Nc1cc(F)ccc1F	·	·	·	·	-4[16.7 µM]	0
N#CC1=C(N)N2C(=C(C#N)C1c1cccc(Br)c1)Nc1ccccc12 (stereo not given)	7	17	2	-8	·	43*
CN1C(=O)c2ccc(N(C)C)cc2C1=O	-2	3	-1	-2	-2	·
O=C1CCCC2=C1C(c1ccccc1)CC(=O)N2c1ccc(F)cc1F (stereo not given)	-17	18	-2	12	·	43*
CO[C@H]1CN(C)C(=O)c2cc(NC(=O)C3CC3)ccc2OC[C@H](C)N(Cc2cc(F)ccc2F)C[C@@H]1C	·	·	·	·	·	0
COc1ccc(-c2cnc3c(c2)C(=O)N([C@@H](C)CO)C[C@H](C)[C@H](CN(C)S(C)(=O)=O)O3)cc1	·	·	·	·	12[16.7 µM]	0
NC1=NC(=O)/C(=C/c2ccc(Br)cc2)S1	-11	-11	1	-41	-4	0
CC(C)NC(=O)N(C)C[C@@H]1Oc2ncc(C#CC3CCCCC3)cc2C(=O)N([C@@H](C)CO)C[C@H]1C	·	·	·	·	-9[16.7 µM]	·
Cc1ccc(S(=O)(=O)Nc2ccc3c(c2)C(=O)N([C@H](C)CO)C[C@H](C)[C@@H](CN(C)S(=O)(=O)c2ccc(Cl)cc2)OCCCC[C@H](C)O3)cc1	·	·	·	·	-19[16.7 µM]	31*
C[C@@H]1CCCCO[C@H](CN(C)C(=O)CCCN(C)C)[C@@H](C)CN([C@H](C)CO)C(=O)c2cc(NC(=O)CCC(F)(F)F)ccc2O1	·	·	·	·	-4[16.7 µM]	1.5*
N#CC(C#N)=C(Nc1ccc(F)cc1)SCc1cccc(Br)c1	·	·	2	94*	16	-1
SMILES	Jurkat NFkB inh	697 NFkB inh	NR2E3 ag-1	NR2E3 ag-2	miR-122 sensor	FGF22 binding
CC1(C)Cc2c(c(-c3ccco3)nc3sc4c(NCCO)ncnc4c23)CO1	-16	-15	0	14	·	43*
Clc1ccccc1-c1nnc2sc(-c3ccncc3)nn12	-3	-3	3	-28	3	0
O=C(N/N=C1/CCCc2ccccc21)c1cc([N+](=O)[O-])cc([N+](=O)[O-])c1	5	19	5	·	·	43*
C[C@@H]1CN([C@H](C)CO)C(=O)c2cc(NC(=O)CCCN(C)C)ccc2O[C@@H]1CN(C)C(=O)Nc1ccccc1	·	·	·	·	·	0
O=C(CN1CCN(Cc2ccccc2)CC1)Nc1cccc(S(=O)(=O)N2CCCCCC2)c1	19	8	-2	-6	2	43*
O=C(Cn1c(NCCO)nc2ccccc21)NCC1CCCO1 (stereo not given)	4	17	1	5	·	43*
COc1ccc(CCN2CC(O)=C(c3nc(C)cs3)C2=N)cc1OC	5	14	2	-7	130*	·
COc1ccc(NC(=O)Nc2ccc3c(c2)C(=O)N([C@H](C)CO)C[C@H](C)[C@H](CN(C)C(=O)CCCN(C)C)OCCCC[C@H](C)O3)cc1	·	·	·	·	1[16.7 µM]	0
COc1cc(/C=N/NC(=O)c2cccnc2)ccc1OCC(=O)Nc1ccccc1Cl	-60	7	-4	2	-3	43*
COc1cc(NC(=O)c2ccccc2)c(OC)cc1NC(C)=O	7	22	-1	-24	·	·
O=C(c1cc(F)c(F)c(F)c1F)N1CCN(C(=O)C2CCCO2)CC1 (stereo not given)	-7	-5	·	-3	·	44*
O=C1NC(Cc2c[nH]c3ccccc23)C(=O)N1Cc1cccc2ccccc12 (stereo not given)	-15	-13	4	7	-8	43*
CC(=O)OC1CC2(C)C(C(C)=O)CCC2C2CCC3=CC(=O)CCC3(C)C12 (stereo not given)	·	·	·	6	-9	43*
O=C(Nc1c(Cl)ccc2nsnc12)c1ccco1	7	7	-1	13	3	44*
Cc1ccc(S(=O)(=O)N(C)C[C@@H]2Oc3c(NC(=O)c4ccc(-c5nccs5)cc4)cccc3C(=O)N([C@H](C)CO)C[C@@H]2C)cc1	·	·	·	·	-5[16.7 µM]	0
CCCN1CCC(=NNc2ccc(S(N)(=O)=O)cc2[N+](=O)[O-])CC1	1	10	0	-10	-2	0
O=c1nc2cccc3c2=c(/c1=C(\O)c1ccccc1)c1ccccc1c3=O	9	17	-4	-10	·	44*
Cc1noc(C)c1S(=O)(=O)Nc1ccc2c(c1)CC(=O)N([C@H](C)CO)C[C@@H](C)[C@H](CN(C)CC1CC1)O2	·	·	·	·	17[16.7 µM]	0
C/C(CC(=O)Nc1ccc(Cl)cc1C(F)(F)F)=N\NC(=O)c1ccccn1	-6	-28	-1	-101	·	43*
COC(=O)C[C@H]1CC[C@@H]2[C@H](COC[C@H](O)CN2S(=O)(=O)c2ccc(F)cc2)O1	·	·	·	·	5[16.7 µM]	0
COc1cccc(/C=N/NC(=O)CCn2nnc3ccccc32)c1	2	12	-1	1	6	44*
Cc1ccc(NC(=O)c2ccccc2)cc1	-89	-130	1	-174	-11	·
Cc1ccc(C(=O)C2=C(O)C(=O)N(Cc3cccnc3)C2c2ccc(N(C)C)cc2)o1 (stereo not given)	9	9	10	-34	·	-1
CCCCSc1n[nH]c(=S)c2nc[nH]c12	·	·	·	-1	-6	43*
